From ChEMBL document CHEMBL1129996, “1-Aryl-3,5-dihydro-4H-2,3-benzodiazepin-4-ones: novel AMPA receptor antagonists” (J Med Chem, 1997)
Values joined by “and” are separate entries in the source; they are usually repeats but may differ in a detail not shown here. Identical values can stand only once.

How the values were obtained:
Mus musculus [1] = assay: Anticonvulsant activity against tonic phase of the audiogenic seizures in DBA / 2 mice 30 min after ip administration at a dose range 10-133 uM/kg; type: functional; conditions: 0.5 h
How it was run: (§1)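 Groups of 10 DBA/2 mice of either sex; drug ip (0.1 mL/10 g) as fresh solution in 50% DMSO/50% saline, 30 min before auditory stimulation (12-16 kHz, 109 dB, 60 s or until tonic extension) under perspex dome after 60 s habituation. Latency and incidence of wild running, clonic and tonic phases scored; ED50 (95% confidence limits) by Litchfield-Wilcoxon.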

Mus musculus [2] = assay: Anticonvulsant activity against the maximal electroshock in Swiss mice after 45 minutes pretreatment at a dose range 10-150 uM/kg; type: functional
How it was run: (§2)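 Swiss mice dosed ip in 50% DMSO/50% saline 45 min before ear-clip electroshock (50 mA, 20 ms pulses, 35 Hz, 400 ms). Protection = abolition of tonic hindlimb extension. Usually 4-5 doses with 8-10 mice each; ED50 (95% confidence limits) by Litchfield-Wilcoxon.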

[3] = Therapeutic index it is the ratio between TD50 and ED50 (from the clonic phase of the audiogenic seizures); conditions: read-out: TI
How it was run: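 Therapeutic index computed as rotarod TD50 divided by ED50 for the clonic phase of audiogenic seizures in DBA/2 mice.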

[4] = Relative lipophilicity of compound; type: physicochemical; conditions: reversed-phase TLC, acetone/water 2:1
How it was run: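 Reversed-phase TLC type lipophilicity: plates dried 105 °C 1 h, mobile phase acetone:water 2:1, 1 µL of 3 mg/mL CHCl3 solution spotted; five runs with varied positions, mean Rf converted as Rm = log[(1/Rf) - 1].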

Mus musculus [5] = assay: Pentylenetetrazole-induced seizures in Swiss mice after 45 min pretreatment at a dose range 10-150 uM/kg; type: functional
Mus musculus [6] = assay: Anticonvulsant activity against clonic phase of the audiogenic seizures in DBA / 2 mice 30 min after ip administration at a dose range 10-133 uM/kg; type: functional; conditions: 0.5 h; how it was run: as §1
[7] = Motor toxicity in 50% of mice on locomotion assessed by Rotarod test following 30 min ip administration; type: organism-based; conditions: mouse, in vivo
How it was run: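 Male Swiss mice (20-26 g, 48-54 days), groups of 10, trained on rotarod (3 cm, 8 rpm); tested 30 min after ip dosing. Impairment = failure to stay on for 2 min; TD50 (95% confidence limits) by Litchfield-Wilcoxon.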

Mus musculus [8] = assay: Anticonvulsant activity against tonic phase of the audiogenic seizures in DBA / 2 mice 30 min after ip administration at a dose range 10-120 uM/kg; type: functional; conditions: 0.5 h; how it was run: as §1
Mus musculus [9] = assay: Anticonvulsant activity against clonic phase of the audiogenic seizures in DBA / 2 mice 30 min after ip administration at a dose range 10-120 uM/kg; type: functional; conditions: 0.5 h; how it was run: as §1
Mus musculus [10] = species on record: Mus musculus; assay: Audiogenic seizures after concomitant treatment with Flumazenil (24.72 uM) in DBA / 2 mice clonic phase; type: functional
Mus musculus [11] = assay: Pentylenetetrazole-induced seizures in Swiss mice after 45 min pretreatment at a dose range 10-100 uM/kg; type: functional
How it was run: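 Male Swiss mice (20-26 g), compound ip in 50% DMSO/50% saline 45 min before sc pentylenetetrazole at CD97 (85 mg/kg), then observed 30 min. Protection is absence of clonic spasms lasting at least 5 s. Typically 4-5 doses, 8-10 mice per dose. ED50 with 95% confidence limits by Litchfield and Wilcoxon.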

Mus musculus [12] = assay: Anticonvulsant activity against tonic phase of the audiogenic seizures in DBA / 2 mice 30 min after ip administration at a dose range 10-100 uM/kg; type: functional; conditions: 0.5 h; how it was run: as §1
Mus musculus [13] = species on record: Mus musculus; assay: Audiogenic seizures after concomitant treatment with Flumazenil (8.24 uM) in DBA / 2 mice clonic phase; type: functional
Mus musculus [14] = species on record: Mus musculus; assay: Audiogenic seizures after concomitant treatment with Flumazenil (24.72 uM) in DBA / 2 mice tonic phase; type: functional
Mus musculus [15] = assay: Anticonvulsant activity against the clonic seizures induced by icv injection of AMPA in DBA / 2 mice at a dose range of 10-200 uM/kg; type: functional; conditions: central
Mus musculus [16] = assay: Anticonvulsant activity against the maximal electroshock in Swiss mice after 45 minutes pretreatment at a dose range 10-100 uM/kg; type: functional; how it was run: as §2
Mus musculus [17] = assay: Anticonvulsant activity against the tonic seizures induced by icv injection of AMPA in DBA / 2 mice at a dose range of 10-200 uM/kg; type: functional; conditions: central
Mus musculus [18] = assay: Audiogenic seizures after pretreatment with Aniracetam in DBA / 2 mice clonic phase at a dose range of 33-300 uM/kg; type: functional
How it was run: (§3)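 DBA/2 mice pretreated with aniracetam 50 nmol icv 60 min before auditory testing, with ip 2,3-benzodiazepine; audiogenic clonic and tonic phases scored; ED50 by Litchfield-Wilcoxon.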

Mus musculus [19] = assay: Audiogenic seizures after pretreatment with Aniracetam in DBA / 2 mice tonic phase at a dose range of 33-300 uM/kg; type: functional; how it was run: as §3
Mus musculus [20] = species on record: Mus musculus; assay: Audiogenic seizures after concomitant treatment with Flumazenil (8.24 uM) in DBA / 2 mice tonic phase; type: functional
Mus musculus [21] = assay: Anticonvulsant activity against clonic phase of the audiogenic seizures in DBA / 2 mice 30 min after ip administration at a dose range 10-100 uM/kg; type: functional; conditions: 0.5 h; how it was run: as §1
Mus musculus [22] = assay: Anticonvulsant activity against the maximal electroshock in Swiss mice after 45 minutes pretreatment at a dose range 33-200 uM/kg; type: functional; how it was run: as §2
Mus musculus [23] = assay: Anticonvulsant activity against tonic phase of the audiogenic seizures in DBA / 2 mice 30 min after ip administration at a dose range 33-200 uM/kg; type: functional; conditions: 0.5 h; how it was run: as §1
Mus musculus [24] = assay: Anticonvulsant activity against clonic phase of the audiogenic seizures in DBA / 2 mice 30 min after ip administration at a dose range 33-200 uM/kg; type: functional; conditions: 0.5 h; how it was run: as §1
Mus musculus [25] = assay: Pentylenetetrazole-induced seizures in Swiss mice after 45 min pretreatment at a dose range 33-200 uM/kg; type: functional

| Structure (SMILES) | ED50 (Mus musculus [2]) [µmol/kg] | therapeutic index (TD50/ED50) [3] | Rm [4] | ED50 (Mus musculus [5]) [µmol/kg] | TD50 at 0.5 h [7] [µmol/kg] | ED50 (Mus musculus [8]) | ED50 (Mus musculus [9]) | ED50 (Mus musculus [12]) | also measured |
| --- | --- | --- | --- | --- | --- | --- | --- | --- | --- |
| COc1cc2c(cc1OC)C(c1ccc(Br)cc1)=NNC(=O)C2 | 123 | 2 | 0.052 | > 150 | 226 | – | – | – | ED50 (Mus musculus [1]): 82.5 µmol/kg and 30.7 mg/kg; ED50 (Mus musculus [6]): 110 µmol/kg and 41.2 mg/kg |
| COc1cc2c(cc1OC)C(c1ccc([N+](=O)[O-])cc1)=NN(C)C(=O)C2 | > 150 | – | 0.11 | > 150 | > 150 | > 120 µmol/kg and > 44 mg/kg | > 120 µmol/kg and > 44 mg/kg | – | – |
| COc1cc2c(cc1OC)C(c1cccc([N+](=O)[O-])c1)=NNC(=O)C2 | > 150 | – | -0.14 | > 150 | > 150 | > 120 µmol/kg and > 44 mg/kg | > 120 µmol/kg and > 44 mg/kg | – | – |
| COc1cc2c(cc1OC)C(c1ccc(C#N)cc1)=NN(C)C(=O)C2 | – | – | -0.031 | – | > 150 | > 120 µmol/kg and > 44 mg/kg | > 120 µmol/kg and > 44 mg/kg | – | – |
| COc1cc2c(cc1OC)C(c1ccc(C#N)cc1)=NN(C(C)=O)C(=O)C2 | – | – | -0.065 | – | > 150 | > 120 µmol/kg and > 44 mg/kg | > 120 µmol/kg and > 44 mg/kg | – | – |
| COc1cc2c(cc1OC)C(c1ccccc1)=NNC(=O)C2 | – | 4.2 | -0.012 | – | 142 | – | – | 31.8 µmol/kg and 9.41 mg/kg | ED50 (Mus musculus [10]): 50.9 µmol/kg; ED50 (Mus musculus [11]): 68.2 µmol/kg; ED50 (Mus musculus [13]): 38.2 µmol/kg; ED50 (Mus musculus [14]): 41.3 µmol/kg; ED50 (Mus musculus [15]): 66 µmol/kg; ED50 (Mus musculus [16]): 35.8 µmol/kg; ED50 (Mus musculus [17]): 42.6 µmol/kg; ED50 (Mus musculus [18]): 215 µmol/kg; ED50 (Mus musculus [19]): 157 µmol/kg; ED50 (Mus musculus [20]): 35.8 µmol/kg |
| COc1cc2c(cc1OC)C(c1ccccc1)=NN(C)C(=O)C2 | 42.7 | 4.1 | 0 | 89.9 | 154 | – | – | 26.7 µmol/kg and 8.28 mg/kg | ED50 (Mus musculus [15]): 76.1 µmol/kg; ED50 (Mus musculus [17]): 69.6 µmol/kg; ED50 (Mus musculus [18]): 259 µmol/kg; ED50 (Mus musculus [19]): 197 µmol/kg; ED50 (Mus musculus [21]): 37.8 µmol/kg and 11.7 mg/kg |
| COc1cc2c(cc1OC)C(c1ccc(Cl)cc1)=NNC(=O)C2 | – | 2.3 | 0.017 | – | 240 | – | – | – | ED50 (Mus musculus [22]): 115 µmol/kg; ED50 (Mus musculus [23]): 75.3 µmol/kg and 24.8 mg/kg; ED50 (Mus musculus [24]): 102 µmol/kg and 33.7 mg/kg; ED50 (Mus musculus [25]): 145 µmol/kg |
| COc1cc2c(cc1OC)C(c1ccc(Br)cc1)=NN(C)C(=O)C2 | – | – | 0.288 | – | – | – | – | 38 µmol/kg and 14.8 mg/kg | ED50 (Mus musculus [21]): 63 µmol/kg and 24.5 mg/kg |
| COc1cc2c(cc1OC)C(c1ccc(C#N)cc1)=NNC(=O)C2 | > 150 | – | -0.218 | > 150 | > 150 | > 120 µmol/kg and > 44 mg/kg | > 120 µmol/kg and > 44 mg/kg | – | – |
